Shown is part of a subset that was picked to be rich in hits.
GASC1 inh: blocks human GASC-1 (KDM4C) demethylase activity. actives 0.15% (n = 96,000). AID 720574. GST-KDM4C 2-372, H3K9me3 peptide, LANCE TR-FRET. Q9H3R0. inhibition, % at 12.5 µM;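 active means mean replicate inhibition above about 25%, with at least 55% of replicates also reaching it, limit read from the data, passing the limit was not always enough; inconclusive means only one of those two conditions met; inactive means neither condition met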
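Compound: one test concentration per compound; Material: GST-GASC-1 enzyme fragment 2-372; Amount: GASC-1 enzyme at 10 nM final in reaction; Also added: H3K9me3 peptide substrate, Fe(II), 2-oxoglutarate; Technique: LANCE TR-FRET; Times: 30 min demethylation and 1 h detection at room temperature.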
IDH1 mut inh: inhibitors of human IDH1 R132H; AID 624101; O75874; actives 0.18% (n = 70,000); IDH1 R132H reductase, diaphorase/resazurin fluorescence, 60 min; inhibition, % at 10 µM; in the data active means inhibition above about 34%; inconclusive means no clear call, values can overlap the other calls; inactive means below about 11%;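 further: 0% = DMSO and 100% = no enzyme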
Target sequence (O75874 whole entry R132H): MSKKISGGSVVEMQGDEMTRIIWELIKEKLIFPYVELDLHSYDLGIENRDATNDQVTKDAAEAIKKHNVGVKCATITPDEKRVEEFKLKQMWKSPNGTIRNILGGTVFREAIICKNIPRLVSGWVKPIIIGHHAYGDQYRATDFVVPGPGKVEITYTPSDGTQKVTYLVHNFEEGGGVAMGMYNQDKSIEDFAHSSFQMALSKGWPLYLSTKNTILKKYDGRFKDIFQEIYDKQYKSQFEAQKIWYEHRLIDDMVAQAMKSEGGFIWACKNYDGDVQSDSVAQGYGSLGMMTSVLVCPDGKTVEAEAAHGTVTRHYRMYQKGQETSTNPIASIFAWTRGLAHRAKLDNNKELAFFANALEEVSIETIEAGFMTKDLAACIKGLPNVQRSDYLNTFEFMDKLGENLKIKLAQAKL
Pf Dd2 inh: P. falciparum Dd2 growth inhibition. actives 2.3% (n = 94,000). SYBR Green, 72 h; stronger effect = lower value. activity change, % at 10 µM. AID 1159554; in the data active means activity change below about -80%; inconclusive means no clear call, values can overlap the other calls
Starred values were filed as active, the others as inactive; ? = inconclusive; . = no result shown; ! = not confirmed by another sample.

SMILES	GASC1 inh	IDH1 mut inh	Pf Dd2 inh
O=C1NC(=S)N(S(=O)(=O)c2cccc3cccnc23)C1Cc1ccccc1 (stereo not given)	.	-1.5	.
Cc1ccc(-c2noc(CSc3nnc(-c4cccs4)n3-c3ccccc3)n2)cc1	.	0.5	.
COc1ccc2c3c(n(C)c2c1)[C@@H](CO)N(CC1CC1)CC31CN(C(=O)c2ccc3c(c2)OCO3)C1	0.9	.	-74.1
C[C@@H]1CN([C@@H](C)CO)C(=O)Cc2cc(NC(=O)Nc3ccc4c(c3)OCO4)ccc2O[C@H]1CN(C)Cc1ccc(Oc2ccccc2)cc1	-0.3	1.1	-80.7*
COc1ccc2c3c([nH]c2c1)[C@@H](CO)N(C(=O)CN(C)C)CC31CCN(CC2CCCCC2)CC1	0.2	.	-87.2*
Cc1ccc(S(=O)(=O)Nc2ccc3c(c2)C(=O)N([C@@H](C)CO)C[C@H](C)[C@@H](CN(C)Cc2ccc(C(=O)Nc4ccccc4N)cc2)OCCCC[C@@H](C)O3)cc1	2.4	0.6	-92.0*
O=C(C[C@H]1C[C@H]2c3cc(NC(=O)CC4CC4)ccc3O[C@H]2[C@H](CO)O1)NCc1ccc2c(c1)OCO2	0.0	-0.1	-11.8
COc1cccc(CN2CCC3(CC2)CN(C(=O)Nc2ccc(F)cc2)[C@H](CO)c2c3c3ccc(OC)cc3n2C)c1	-0.1	.	-34.6
OC[C@@H]1Nc2ccc(C#Cc3ccc(F)cc3)cc2[C@H]2NCC[C@@H]12	.	.	-89.5*
N#C[C@@H]1[C@@H](c2ccc(C#Cc3ccccc3F)cc2)[C@H](CO)N1C(=O)C1CCCC1	-0.8	.	-43.4
C[C@H]1CN([C@@H](C)CO)S(=O)(=O)c2ccc(C#CC3(O)CCCC3)cc2O[C@H]1CN(C)C(=O)c1ccccc1	-0.2	-1.2	-46.4
CCCNC(=O)Nc1ccc2c(c1)OC[C@@H](C)N(C(=O)C1CCOCC1)C[C@H](C)[C@@H](OC)CN(C)C2=O	2.7	-0.1	-18.2
COc1cccc(CNC(=O)[C@H]2[C@H](CO)[C@H]3Cn4c(cccc4=O)[C@@H]2N3C(=O)C2CCC2)c1	-0.4	.	8.5
Cc1noc(C)c1S(=O)(=O)Nc1ccc2c(c1)C(=O)N([C@@H](C)CO)C[C@H](C)[C@@H](CN(C)Cc1ccc(C(=O)Nc3ccccc3N)cc1)OCCCC[C@@H](C)O2	-1.0	.	-85.3*
COCCNC(=O)C[C@@H]1C[C@@H]2c3cc(NC(=O)c4ccc5c(c4)OCO5)ccc3O[C@@H]2[C@H](CO)O1	-1.3	-0.5	8.2
O=C(C[C@H]1C[C@H]2c3cc(NS(=O)(=O)c4ccc(F)cc4)ccc3O[C@H]2[C@@H](CO)O1)NCc1cc(F)ccc1F	-4.5	0.2	-24.2
COc1cc(CN2CC3(CN(C(=O)c4ccc5c(c4)OCO5)C3)c3c(n(C)c4cc(OC)ccc34)[C@@H]2CO)cc(OC)c1	-0.3	.	-70.8
CCCC(=O)Nc1ccc2c(c1)OC[C@H](C)N(Cc1ccccn1)C[C@H](C)[C@@H](OC)CN(C)C2=O	0.8	.	24.8
C[C@H]1CN([C@@H](C)CO)C(=O)c2cccc(NC(=O)c3cnccn3)c2O[C@@H]1CN(C)Cc1ccc(C(=O)O)cc1	6.9	1.1	-14.2
C[C@@H]1CCCCO[C@H](CN(C)C(=O)Nc2cccc3ccccc23)[C@@H](C)CN([C@H](C)CO)C(=O)c2cc(NC(=O)Nc3ccc(F)cc3)ccc2O1	-1.6	.	-34.3
COc1ccc2c3c(n(C)c2c1)[C@@H](CO)N(CC1CCCC1)CC31CCN(C(=O)Nc2ccccc2)CC1	-2.6	.	-84.1*
C[C@@H]1CN([C@@H](C)CO)C(=O)Cc2cc(NC(=O)Nc3ccccc3)ccc2O[C@H]1CN(C)Cc1ccc(C(F)(F)F)cc1	-0.3	0.9	-61.7
O=C(C1CC1)N1C[C@@H]2N[C@H](C1)C2c1ccc(-c2ccccc2F)cc1 (stereo not given in full)	-0.9	.	-87.1*!
CC(C)NC(=O)Nc1ccc2c(c1)CC(=O)N([C@@H](C)CO)C[C@H](C)[C@@H](CN(C)C(=O)Nc1ccccc1)O2	0.2	0.2	28.4
C[C@@H]1CN([C@@H](C)CO)C(=O)c2cccc(NC(=O)c3cnccn3)c2O[C@H]1CN(C)Cc1ccc(C(=O)Nc2ccccc2N)cc1	-1.7	-0.1	-92.8*
SMILES	GASC1 inh	IDH1 mut inh	Pf Dd2 inh
Cc1ccc(S(=O)(=O)N2CC[C@@H]3[C@H]2c2cc(-c4ccc(C#N)cc4)ccc2N[C@@H]3CO)cc1	-1.2	.	12.8
C[C@@H]1CCCCO[C@@H](CN(C)C(=O)C2CCCCC2)[C@H](C)CN([C@@H](C)CO)C(=O)c2cc(NC(=O)Cc3ccccc3)ccc2O1	-0.4	.	-13.7
C[C@@H]1CCCCO[C@@H](CN(C)S(=O)(=O)c2ccc(Cl)cc2)[C@H](C)CN([C@H](C)CO)C(=O)c2cc(NC(=O)c3ccccc3)ccc2O1	-1.9	-0.5	-85.1*
COc1ccc(CN(C)C[C@H]2OCCCC[C@H](C)Oc3ccc(NC(=O)Nc4cccc5ccccc45)cc3C(=O)N([C@H](C)CO)C[C@@H]2C)cc1	-0.6	3.3	-43.8
COc1ccc(NC(=O)N(C)C[C@H]2OCCCC[C@@H](C)Oc3ccc(NC(=O)Nc4cccc5ccccc45)cc3C(=O)N([C@@H](C)CO)C[C@H]2C)cc1	-1.4	-1.3	-75.6
Cc1cc([N+](=O)[O-])ccc1NC(=O)CSc1nnc(-c2ccc(Br)cc2)o1	.	0.5	.
COc1cccc(NC(=O)N2[C@H](CO)[C@@H](c3ccccc3)[C@H]2CNC(C)C)c1	2.8	.	-73.6
O=C(c1ccc(F)cc1)N1C[C@@H]2N[C@H](C1)C2c1ccc(-c2ccccc2F)cc1 (stereo not given in full)	-4.0	.	-32.4
CO[C@@H]1CN(C)C(=O)c2cc(NS(=O)(=O)c3ccc(Cl)cc3)ccc2OC[C@H](C)N(C(=O)NC(C)C)C[C@H]1C	-0.4	-0.1	.
COc1ccc2c3c(n(C)c2c1)[C@@H](CO)NCC31CCN(Cc2ccccc2Cl)CC1	0.6	.	-88.4*
C[C@@H]1CN([C@H](C)CO)C(=O)c2cc(NC(=O)C3CCCCC3)ccc2O[C@@H](C)CCCCO[C@@H]1CN(C)C(=O)Nc1cccc2ccccc12	-8.4	3.0	-90.9*
Cc1ccc(S(=O)(=O)N(C)C[C@H]2OCCCC[C@@H](C)Oc3ccc(NC(=O)NC4CCCCC4)cc3C(=O)N([C@@H](C)CO)C[C@@H]2C)cc1	0.4	.	?
C[C@@H]1CCCCO[C@H](CN(C)C(=O)Nc2ccc(C(F)(F)F)cc2)[C@H](C)CN([C@@H](C)CO)C(=O)c2cc(NC(=O)Nc3ccccc3)ccc2O1	-1.3	0.1	-81.6*
CN(C)c1ccc2c(c1)[C@H]1C[C@H](CC(=O)NCC3CC3)O[C@H](CO)[C@H]1O2	21.9	-14.0	-3.8
COc1ccc(S(=O)(=O)N(C)C[C@@H]2OCCCC[C@@H](C)Oc3ccc(NC(=O)Nc4cccc5ccccc45)cc3C(=O)N([C@@H](C)CO)C[C@@H]2C)cc1	-2.9	-0.4	-83.4*

Bioassay records deposited in PubChem BioAssay by Broad Institute.
